# System: not listed separately
# Assay: Clearance in Sprague-Dawley rat at 1 mg/kg, iv
# Type: ADME, organism-based
# Set-up: dose 1 mg/kg, route intravenous
# Details: in vivo
# Outline: (§1)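 Rats (n = 3 per route) received compound orally at 5 mg/kg or intravenously at 1 mg/kg. Plasma drug levels were measured with a limit of detection of 0.5 ng/mL, and no PK data were generated for samples below it.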
row,clearance [mL/min/kg],SMILES
1,10.7,CC(C)(C)OC(=O)N[C@H]1CCCCC/C=C\[C@@H]2C[C@@]2(C(=O)NS(=O)(=O)C2CC2)NC(=O)[C@@H]2C[C@@H](OC(=O)N3Cc4cccc(F)c4C3)CN2C1=O [DANOPREVIR]
2,82,C=C[C@@H]1C[C@]1(NC(=O)[C@@H]1C[C@@H]2CN1C(=O)[C@H](C(C)(C)C)NC(=O)OCC(C)(C)CCCCc1cccc3c1CN(C3)C(=O)O2)C(=O)NS(=O)(=O)c1cccc2c1COB2O
3,111,O=C(N[C@H]1CCCCC/C=C\[C@@H]2C[C@@]2(C(=O)NS(=O)(=O)c2ccc3c(c2)B(O)OC3)NC(=O)[C@@H]2C[C@@H](OC(=O)N3Cc4cccc(F)c4C3)CN2C1=O)OC1CCCC1

# System: not listed separately
# Assay: (§2) AUC (0 to infinity) in Sprague-Dawley rat at 5 mg/kg, po
# Type: ADME, organism-based, Plasma
# Set-up: time infinity, dose 5 mg/kg, route oral
# Details: Sprague-Dawley, plasma
# Outline: as §1
row,AUC(0-inf) [ng·h/mL],SMILES
1,1750,CC(C)(C)OC(=O)N[C@H]1CCCCC/C=C\[C@@H]2C[C@@]2(C(=O)NS(=O)(=O)C2CC2)NC(=O)[C@@H]2C[C@@H](OC(=O)N3Cc4cccc(F)c4C3)CN2C1=O [DANOPREVIR]
2,14,C=C[C@@H]1C[C@]1(NC(=O)[C@@H]1C[C@@H]2CN1C(=O)[C@H](C(C)(C)C)NC(=O)OCC(C)(C)CCCCc1cccc3c1CN(C3)C(=O)O2)C(=O)NS(=O)(=O)c1cccc2c1COB2O

# System: Rattus norvegicus
# Assay: as §2
# Type: ADME, organism-based, Plasma
# Set-up: time infinity, dose 5 mg/kg, route oral
# Details: in vivo, BLD = below limit of detection
# Outline: as §1
row,AUC,SMILES
1,BLD,O=C(N[C@H]1CCCCC/C=C\[C@@H]2C[C@@]2(C(=O)NS(=O)(=O)c2ccc3c(c2)B(O)OC3)NC(=O)[C@@H]2C[C@@H](OC(=O)N3Cc4cccc(F)c4C3)CN2C1=O)OC1CCCC1

# System: not listed separately
# Assay: Inhibition of HCV genotype 1 a NS3/4A protease by FRET assay
# Set-up: species or system Hepatitis C virus subtype 1a
# Details: not given
row,IC50 [nM],SMILES
1,0.6,C=C[C@@H]1C[C@]1(NC(=O)[C@@H]1C[C@@H]2CN1C(=O)[C@H](C(C)(C)C)NC(=O)OCC(C)(C)CCCCc1cccc3c1CN(C3)C(=O)O2)C(=O)NS(=O)(=O)c1ccc2c(c1)COB2O
2,0.4,C=C[C@@H]1C[C@]1(NC(=O)[C@@H]1C[C@@H]2CN1C(=O)[C@H](C(C)(C)C)NC(=O)OCC(C)(C)CCCCc1cccc3c1CN(C3)C(=O)O2)C(=O)NS(=O)(=O)c1ccc2c(c1)B(O)OC2
3,0.4,CC(C)(C)OC(=O)N[C@H]1CCCCC/C=C\[C@@H]2C[C@@]2(C(=O)NS(=O)(=O)C2CC2)NC(=O)[C@@H]2C[C@@H](OC(=O)N3Cc4cccc(F)c4C3)CN2C1=O [DANOPREVIR]
4,0.8,O=C(N[C@H]1CCCCC/C=C\[C@@H]2C[C@@]2(C(=O)NS(=O)(=O)c2ccc3c(c2)COB3O)NC(=O)[C@@H]2C[C@@H](OC(=O)N3Cc4cccc(F)c4C3)CN2C1=O)OC1CCCC1
5,0.3,C=C[C@@H]1C[C@]1(NC(=O)[C@@H]1C[C@@H]2CN1C(=O)[C@H](C(C)(C)C)NC(=O)OCC(C)(C)CCCCc1cccc3c1CN(C3)C(=O)O2)C(=O)NS(=O)(=O)c1cccc2c1COB2O
6,0.8,O=C(N[C@H]1CCCCC/C=C\[C@@H]2C[C@@]2(C(=O)NS(=O)(=O)c2ccc3c(c2)B(O)OC3)NC(=O)[C@@H]2C[C@@H](OC(=O)N3Cc4cccc(F)c4C3)CN2C1=O)OC1CCCC1

# System: Hepatitis C virus
# Assay: Antiviral activity against HCV genotype 1b transfected in human hepatoma cell assessed as inhibition of viral replication
# Type: functional, organism-based, Hepacivirus hominis
# Details: not given
row,EC50 [nM],SMILES
1,15,C=C[C@@H]1C[C@]1(NC(=O)[C@@H]1C[C@@H]2CN1C(=O)[C@H](C(C)(C)C)NC(=O)OCC(C)(C)CCCCc1cccc3c1CN(C3)C(=O)O2)C(=O)NS(=O)(=O)c1ccc2c(c1)COB2O
2,20,C=C[C@@H]1C[C@]1(NC(=O)[C@@H]1C[C@@H]2CN1C(=O)[C@H](C(C)(C)C)NC(=O)OCC(C)(C)CCCCc1cccc3c1CN(C3)C(=O)O2)C(=O)NS(=O)(=O)c1ccc2c(c1)B(O)OC2
3,1.1,CC(C)(C)OC(=O)N[C@H]1CCCCC/C=C\[C@@H]2C[C@@]2(C(=O)NS(=O)(=O)C2CC2)NC(=O)[C@@H]2C[C@@H](OC(=O)N3Cc4cccc(F)c4C3)CN2C1=O [DANOPREVIR]
4,12,O=C(N[C@H]1CCCCC/C=C\[C@@H]2C[C@@]2(C(=O)NS(=O)(=O)c2ccc3c(c2)COB3O)NC(=O)[C@@H]2C[C@@H](OC(=O)N3Cc4cccc(F)c4C3)CN2C1=O)OC1CCCC1
5,12,C=C[C@@H]1C[C@]1(NC(=O)[C@@H]1C[C@@H]2CN1C(=O)[C@H](C(C)(C)C)NC(=O)OCC(C)(C)CCCCc1cccc3c1CN(C3)C(=O)O2)C(=O)NS(=O)(=O)c1cccc2c1COB2O
6,8,O=C(N[C@H]1CCCCC/C=C\[C@@H]2C[C@@]2(C(=O)NS(=O)(=O)c2ccc3c(c2)B(O)OC3)NC(=O)[C@@H]2C[C@@H](OC(=O)N3Cc4cccc(F)c4C3)CN2C1=O)OC1CCCC1

# System: Rattus norvegicus
# Assay: Metabolic absorption in Sprague-Dawley rat at 5 mg/kg, po
# Type: ADME, organism-based
# Set-up: dose 5 mg/kg, route oral
# Details: in vivo
# Outline: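 Rats (n = 3 per route) were dosed orally at 5 mg/kg and intravenously at 1 mg/kg. Value calculated from portal vein drug concentrations after oral dosing relative to those after IV dosing. Limit of detection 0.5 ng/mL.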
row,Activity [%],SMILES
1,17.4,CC(C)(C)OC(=O)N[C@H]1CCCCC/C=C\[C@@H]2C[C@@]2(C(=O)NS(=O)(=O)C2CC2)NC(=O)[C@@H]2C[C@@H](OC(=O)N3Cc4cccc(F)c4C3)CN2C1=O [DANOPREVIR]
2,1.6,C=C[C@@H]1C[C@]1(NC(=O)[C@@H]1C[C@@H]2CN1C(=O)[C@H](C(C)(C)C)NC(=O)OCC(C)(C)CCCCc1cccc3c1CN(C3)C(=O)O2)C(=O)NS(=O)(=O)c1cccc2c1COB2O

# Same assay, conditions: in vivo, BLD = below limit of detection
row,Activity,SMILES
1,BLD,O=C(N[C@H]1CCCCC/C=C\[C@@H]2C[C@@]2(C(=O)NS(=O)(=O)c2ccc3c(c2)B(O)OC3)NC(=O)[C@@H]2C[C@@H](OC(=O)N3Cc4cccc(F)c4C3)CN2C1=O)OC1CCCC1

# System: Hepatitis C virus
# Assay: Antiviral activity against HCV genotype 1a transfected in human hepatoma cell assessed as inhibition of viral replication
# Type: functional, organism-based, Hepacivirus hominis
# Details: subtype 1a
row,EC50 [nM],SMILES
1,66,C=C[C@@H]1C[C@]1(NC(=O)[C@@H]1C[C@@H]2CN1C(=O)[C@H](C(C)(C)C)NC(=O)OCC(C)(C)CCCCc1cccc3c1CN(C3)C(=O)O2)C(=O)NS(=O)(=O)c1ccc2c(c1)COB2O
2,78,C=C[C@@H]1C[C@]1(NC(=O)[C@@H]1C[C@@H]2CN1C(=O)[C@H](C(C)(C)C)NC(=O)OCC(C)(C)CCCCc1cccc3c1CN(C3)C(=O)O2)C(=O)NS(=O)(=O)c1ccc2c(c1)B(O)OC2
3,1,CC(C)(C)OC(=O)N[C@H]1CCCCC/C=C\[C@@H]2C[C@@]2(C(=O)NS(=O)(=O)C2CC2)NC(=O)[C@@H]2C[C@@H](OC(=O)N3Cc4cccc(F)c4C3)CN2C1=O [DANOPREVIR]
4,70,O=C(N[C@H]1CCCCC/C=C\[C@@H]2C[C@@]2(C(=O)NS(=O)(=O)c2ccc3c(c2)COB3O)NC(=O)[C@@H]2C[C@@H](OC(=O)N3Cc4cccc(F)c4C3)CN2C1=O)OC1CCCC1
5,52,C=C[C@@H]1C[C@]1(NC(=O)[C@@H]1C[C@@H]2CN1C(=O)[C@H](C(C)(C)C)NC(=O)OCC(C)(C)CCCCc1cccc3c1CN(C3)C(=O)O2)C(=O)NS(=O)(=O)c1cccc2c1COB2O
6,66,O=C(N[C@H]1CCCCC/C=C\[C@@H]2C[C@@]2(C(=O)NS(=O)(=O)c2ccc3c(c2)B(O)OC3)NC(=O)[C@@H]2C[C@@H](OC(=O)N3Cc4cccc(F)c4C3)CN2C1=O)OC1CCCC1

# System: not listed separately
# Assay: (§3) Oral bioavailability in Sprague-Dawley rat at 5 mg/kg
# Type: ADME, organism-based
# Details: Sprague-Dawley, in vivo
# Outline: (§4)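 Dosing was oral at 5 mg/kg and IV at 1 mg/kg (n = 3 each). Bioavailability was calculated from jugular vein drug concentrations after oral administration relative to IV administration. Limit of detection 0.5 ng/mL.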
row,bioavailability [%],SMILES
1,20,CC(C)(C)OC(=O)N[C@H]1CCCCC/C=C\[C@@H]2C[C@@]2(C(=O)NS(=O)(=O)C2CC2)NC(=O)[C@@H]2C[C@@H](OC(=O)N3Cc4cccc(F)c4C3)CN2C1=O [DANOPREVIR]
2,1.2,C=C[C@@H]1C[C@]1(NC(=O)[C@@H]1C[C@@H]2CN1C(=O)[C@H](C(C)(C)C)NC(=O)OCC(C)(C)CCCCc1cccc3c1CN(C3)C(=O)O2)C(=O)NS(=O)(=O)c1cccc2c1COB2O

# System: Rattus norvegicus
# Assay: as §3
# Type: ADME, organism-based
# Details: in vivo, BLD = below limit of detection
# Outline: as §4
row,F,SMILES
1,BLD,O=C(N[C@H]1CCCCC/C=C\[C@@H]2C[C@@]2(C(=O)NS(=O)(=O)c2ccc3c(c2)B(O)OC3)NC(=O)[C@@H]2C[C@@H](OC(=O)N3Cc4cccc(F)c4C3)CN2C1=O)OC1CCCC1

# — ChEMBL document CHEMBL1287735, “Synthesis of new acylsulfamoyl benzoxaboroles as potent inhibitors of HCV NS3 protease” (Bioorg Med Chem Lett, 2010)
